For one molecule, IC50 and Activity results are on record in ChEMBL document CHEMBL3751731, “Ferulic acid-carbazole hybrid compounds: Combination of cholinesterase inhibition, antioxidant and neuroprotection as multifunctional anti-Alzheimer agents” (Bioorg Med Chem, 2016).

The target of data set [1] is Cholinesterase (Equus caballus, UniProt P81908). The experiment in a line: Inhibition of equine BChE using BTC as substrate preincubated for 5 mins followed by substrate addition measured after 2 mins by Ellman's assay. (In general: DTNB colorimetry detects thiols as they appear.)
Cholinesterase (Equus caballus, UniProt P81908), sequence (P81908 whole entry): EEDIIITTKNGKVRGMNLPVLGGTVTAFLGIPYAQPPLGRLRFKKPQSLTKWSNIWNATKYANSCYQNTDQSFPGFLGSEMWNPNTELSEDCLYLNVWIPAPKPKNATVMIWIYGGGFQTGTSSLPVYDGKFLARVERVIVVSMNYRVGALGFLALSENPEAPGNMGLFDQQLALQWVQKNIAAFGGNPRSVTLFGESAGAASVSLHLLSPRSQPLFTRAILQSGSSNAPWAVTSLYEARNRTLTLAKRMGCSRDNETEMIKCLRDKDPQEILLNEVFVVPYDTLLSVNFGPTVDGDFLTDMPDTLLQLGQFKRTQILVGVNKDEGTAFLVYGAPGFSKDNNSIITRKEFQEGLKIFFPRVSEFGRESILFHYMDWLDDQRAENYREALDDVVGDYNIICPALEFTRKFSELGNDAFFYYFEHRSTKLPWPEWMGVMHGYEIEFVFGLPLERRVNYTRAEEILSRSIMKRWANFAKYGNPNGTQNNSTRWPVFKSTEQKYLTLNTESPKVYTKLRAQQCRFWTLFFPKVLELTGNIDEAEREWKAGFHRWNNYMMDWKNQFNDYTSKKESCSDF
Data set [2] is described as follows: Antioxidant activity assessed as galvinoxyl radical scavenging activity at 100 uM after 19 hrs by UV spectrophotometric analysis. The data set is classed as physicochemical. A digest of the protocol: (§1)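 Galvinoxyl radical at 2 µM in ethanol, with compounds in ethanol at 1, 2, 10, 50 or 100 µM. Mixture lines used an equimolar (1:1) blend with ferulic acid. A428 was recorded before addition and after 19 h once stable. Percent radical scavenged = (1 − Abst/Abs0) × 100.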

Data set [3] deals with Acetylcholinesterase (Electrophorus electricus, UniProt O42275). The experiment in a line: Inhibition of electric eel AChE using ATC as substrate preincubated for 5 mins followed by substrate addition measured after 2 mins by Ellman's assay.
Acetylcholinesterase (Electrophorus electricus, UniProt O42275), sequence (O42275 whole entry): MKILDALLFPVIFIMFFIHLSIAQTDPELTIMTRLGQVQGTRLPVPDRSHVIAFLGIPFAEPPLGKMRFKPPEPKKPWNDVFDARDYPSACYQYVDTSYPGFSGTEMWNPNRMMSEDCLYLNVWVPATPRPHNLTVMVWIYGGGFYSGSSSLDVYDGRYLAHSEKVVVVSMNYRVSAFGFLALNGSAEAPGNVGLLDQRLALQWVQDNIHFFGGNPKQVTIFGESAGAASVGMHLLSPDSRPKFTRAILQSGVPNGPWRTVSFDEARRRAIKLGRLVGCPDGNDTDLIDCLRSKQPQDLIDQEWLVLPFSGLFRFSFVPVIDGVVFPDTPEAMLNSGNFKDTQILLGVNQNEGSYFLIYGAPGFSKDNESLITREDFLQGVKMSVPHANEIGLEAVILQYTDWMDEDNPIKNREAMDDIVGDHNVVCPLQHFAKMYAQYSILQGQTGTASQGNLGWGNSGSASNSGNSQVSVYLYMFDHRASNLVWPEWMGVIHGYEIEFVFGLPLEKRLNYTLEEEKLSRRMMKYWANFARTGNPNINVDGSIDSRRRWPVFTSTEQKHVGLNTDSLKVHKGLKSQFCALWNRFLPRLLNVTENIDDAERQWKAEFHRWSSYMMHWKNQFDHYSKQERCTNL
The nature of data set [4]: Antioxidant activity assessed as galvinoxyl radical scavenging activity at 10 uM after 19 hrs by UV spectrophotometric analysis. The data set is classed as physicochemical. Put shortly:
as §1

Data set [5] in a line: Antioxidant activity assessed as DPPH radical scavenging activity at 2 uM after 4 hrs by UV spectrophotometric analysis. In kind it is physicochemical. A digest of the protocol:
(§2)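 DPPH radical at 0.1 mM in ethanol. Test compounds were in ethanol at 1–100 µM (1, 2, 10, 50, 100). Mixture lines used an equimolar (1:1) blend with ferulic acid. Absorbance was read at 517 nm before addition (Abs0) and after 4 h once stable (Abst). Scavenging % = (1 − Abst/Abs0) × 100.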

Data set [6] in a line: Antioxidant activity assessed as DPPH radical scavenging activity at 100 uM after 4 hrs by UV spectrophotometric analysis. In kind it is physicochemical. Put shortly: as §2
(Loss of DPPH colour is used to gauge radical scavenging.)

Data set [7] is described as follows: Cytotoxicity against rat PC12 cells at 0.1 to 50 uM incubated for 24 hrs by MTT assay. The data set is classed as cell-based. The following applies: pc-12, 24 h. A digest of the protocol:
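PC12 cells were grown in F-12 with 10% FBS and penicillin/streptomycin at 37 °C, 5% CO₂, seeded at 2000 cells/well and grown 24 h. Compounds were added from DMSO (final <0.5%) for 24 h. MTT (5 mg/mL) was added for 4 h, formazan dissolved in DMSO and A540 read after cell-free blank subtraction. Viability is % of control; three independent trials, mean ± SEM.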
On the technique in general: Tetrazolium assays rely on reduction of a dye to a coloured formazan, in cell work by metabolically active cells.

Data set [8] deals with PC-12. Nature of the data set: Neuroprotective effect in rat PC12 cells assessed as alleviation of H2O2 -induced toxicity after 24 hrs by MTT assay. In kind it is functional, cell-based. A digest of the protocol: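 PC12 cells (F-12, 10% FBS, 37 °C, 5% CO₂; 2000 cells/well, 24 h pre-culture) were co-treated with compound (0.1, 1, 10, 50; DMSO <0.5%) and H₂O₂ for 24 h. The mixture line used a 1:1 molar blend with ferulic acid. MTT for 4 h, formazan dissolved in DMSO, A540, blank-subtracted. Viability is % of control; three independent trials, mean ± SEM.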

Data set [9] addresses Acetylcholinesterase (Homo sapiens, UniProt P22303). The experiment in a line: Inhibition of human AChE using ATC as substrate preincubated for 5 mins followed by substrate addition measured after 2 mins by Ellman's assay. Put shortly: (§3)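 Ellman's method with DTNB chromogen, acetylthiocholine (AChE) or butyrylthiocholine (BChE) iodide substrate, in potassium phosphate buffer pH 8.0 (KOH-adjusted). Compounds were diluted from ethanol stocks, with a top final concentration of 10^-4 M. At least five concentrations (normally 10^-4–10^-9 M) were run, each in triplicate, read at 412 nm at 25 °C. IC50 values are from inhibition curves, as means of at least three determinations.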

Data set [10] is described as follows: Antioxidant activity assessed as galvinoxyl radical scavenging activity at 1 uM after 19 hrs by UV spectrophotometric analysis. In kind it is physicochemical. Put shortly: as §1
A short description of data set [11]: Antioxidant activity assessed as DPPH radical scavenging activity at 1 uM after 4 hrs by UV spectrophotometric analysis. The data set is classed as physicochemical. Put shortly:
as §2

The nature of data set [12]: Antioxidant activity assessed as galvinoxyl radical scavenging activity at 2 uM after 19 hrs by UV spectrophotometric analysis. The data set is classed as physicochemical. Put shortly:
as §1

Data set [13] in a line: Antioxidant activity assessed as DPPH radical scavenging activity at 50 uM after 4 hrs by UV spectrophotometric analysis. The data set is classed as physicochemical. A digest of the protocol:
as §2

Data set [14] is described as follows: Antioxidant activity assessed as galvinoxyl radical scavenging activity at 50 uM after 19 hrs by UV spectrophotometric analysis. The data set is classed as physicochemical. A digest of the protocol: as §1
A short description of data set [15]: Antioxidant activity assessed as DPPH radical scavenging activity at 10 uM after 4 hrs by UV spectrophotometric analysis. The data set is classed as physicochemical. Put shortly:
as §2

Data set [16] concerns PC-12. Nature of the data set: Neuroprotective effect in rat PC12 cells assessed as alleviation of amyloid beta42-induced toxicity after 24 hrs by MTT assay. In kind it is functional, cell-based. Put shortly: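 Aβ42 was dissolved in hexafluoroisopropanol, dried to a film, taken up in F-12 and held at 4 °C for 24 h. PC12 cells (2000/well, 24 h pre-culture) were co-treated with this Aβ42 and compound (0.1–50; DMSO <0.5%) for 24 h. The mixture line used a 1:1 blend with ferulic acid. MTT for 4 h, A540; % of control, three independent trials, mean ± SEM.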

Data set [17] addresses Cholinesterase (Homo sapiens, UniProt P06276). Nature of the data set: Inhibition of human BChE using BTC as substrate preincubated for 5 mins followed by substrate addition measured after 2 mins by Ellman's assay. Put shortly:
as §3

Cholinesterase (Homo sapiens, UniProt P06276), sequence (P06276 whole entry): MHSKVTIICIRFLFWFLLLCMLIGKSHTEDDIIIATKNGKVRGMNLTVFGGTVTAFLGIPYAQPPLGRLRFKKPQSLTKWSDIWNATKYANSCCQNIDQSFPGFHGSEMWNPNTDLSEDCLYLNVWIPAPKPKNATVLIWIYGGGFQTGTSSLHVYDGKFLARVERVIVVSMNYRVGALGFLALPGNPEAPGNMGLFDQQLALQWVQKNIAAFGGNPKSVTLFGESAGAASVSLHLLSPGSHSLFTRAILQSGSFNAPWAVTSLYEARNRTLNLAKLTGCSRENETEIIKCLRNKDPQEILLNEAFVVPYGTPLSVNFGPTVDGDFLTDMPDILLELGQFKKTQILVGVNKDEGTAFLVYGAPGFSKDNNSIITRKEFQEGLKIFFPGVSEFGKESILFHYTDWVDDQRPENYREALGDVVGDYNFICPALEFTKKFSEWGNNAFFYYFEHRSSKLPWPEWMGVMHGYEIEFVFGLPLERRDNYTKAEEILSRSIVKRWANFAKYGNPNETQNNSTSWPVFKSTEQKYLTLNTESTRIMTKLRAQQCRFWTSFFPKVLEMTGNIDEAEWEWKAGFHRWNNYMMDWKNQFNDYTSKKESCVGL
Acetylcholinesterase (Homo sapiens, UniProt P22303), sequence (P22303 whole entry): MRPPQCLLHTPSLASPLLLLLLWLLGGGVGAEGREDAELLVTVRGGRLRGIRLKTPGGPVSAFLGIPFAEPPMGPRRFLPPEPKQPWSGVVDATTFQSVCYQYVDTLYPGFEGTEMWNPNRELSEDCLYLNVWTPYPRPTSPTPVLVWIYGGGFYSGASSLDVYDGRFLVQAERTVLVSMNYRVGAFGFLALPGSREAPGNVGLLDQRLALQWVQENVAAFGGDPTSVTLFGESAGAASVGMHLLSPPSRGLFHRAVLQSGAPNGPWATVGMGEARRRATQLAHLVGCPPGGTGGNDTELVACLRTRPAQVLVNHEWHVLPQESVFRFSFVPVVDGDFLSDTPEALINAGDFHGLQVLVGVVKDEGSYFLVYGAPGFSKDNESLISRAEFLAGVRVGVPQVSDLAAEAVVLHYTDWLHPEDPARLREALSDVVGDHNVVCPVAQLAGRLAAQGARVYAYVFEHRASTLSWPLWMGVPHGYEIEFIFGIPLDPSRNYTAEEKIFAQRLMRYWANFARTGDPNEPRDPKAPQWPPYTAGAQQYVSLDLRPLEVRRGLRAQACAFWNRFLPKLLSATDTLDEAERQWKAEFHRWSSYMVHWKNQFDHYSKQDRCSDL

What is called IC50 is the concentration that gives 50% inhibition. As for `CCN(Cc1cccc2[nH]c3cc(Cl)ccc3c12)C(=O)/C=C/c1ccc(O)c(OC)c1`, the IC50 in data set [1] was found to be 3100 nM; in data set [3], 1900 nM; in data set [9], 6900 nM; in data set [17], 2800 nM. Moreover, the Activity in data set [2] was 83.2%; in [4], 38.1%; in data set [5], 49.1%; in data set [6], 91.9%; in [7] it was “Non-toxic”; in data set [8], “Dose-dependent effect”. The Activity in data set [10] came to 8.3%; in [11] it was 41.8%; in [12], 22.4%; in data set [13], 77.3%; in [14], 57%; in data set [15], 66%. For the same molecule, the Activity result in data set [16] was “Dose-dependent effect”.
